Drawing on PubChem BioAssay, this text covers activation, potentiation and outcome for 32 compounds.

Calls of active or inactive are those of the source.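 The calls were made as follows, unless noted: active = mean duplicate potentiation above the buffer control mean plus 5 SD of buffer wells; inactive = the rest.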

Assay [1] is described as follows: nonspecific flux increase, KCNQ1-free cells – parental CHO cells, counter-screen for KCNQ1 potentiator project (AID 493006;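 active = duplicate-averaged activation above buffer control mean plus 5 SD of those controls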;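 as to activation: fluorescence ratio of max minus min over baseline after K+ and Tl+ depolarization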). The note with it: parental CHO-K1 cells, FluxOR thallium flux, at 10 µM; active compounds read high. The method, boiled down: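 Material: untransfected host CHO-K1 cells with FluxOR thallium dye. Timing: overnight 37 °C plating, 90 min RT dye, 20 min compound. Detection: kinetic FluxOR fluorescence, 10 s baseline, 110 s after stimulus. Read-out basis: max-minus-min fluorescence over baseline, percent of buffer-to-R-L3 span. Replicates: duplicate wells per compound, percent values averaged.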
On the technique in general: Counterscreens check selectivity or assay interference.

For assay [2], the target named is Potassium voltage-gated channel subfamily KQT member 1 (Homo sapiens) (UniProt P51787). The assay can be described thus: enhancement of KCNQ1 channel thallium flux – FluxOR thallium flux, CHO cells, duplicates, confirmation (AID 493007;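 active = potentiation averaged over duplicate wells exceeding buffer-only control mean by more than 3 SD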;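 as to outcome: cells depolarized by a potassium plus thallium sulfate stimulus after compound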). The note with it: KCNQ1 cell line, FluxOR thallium flux fluorescence, at 10 µM; active compounds read high, % of reference activator effect, buffer zero. An outline of the steps:
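Test system – KCNQ1-expressing CHO cell line · Incubation – FluxOR dye loading 90 min, compound exposure 20 min, room temperature · Detection – FluxOR Tl+ flux fluorescence, 10 s baseline plus 110 s recording · Controls – buffer-only wells as 0% and R-L3 activator as 100%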

For assay [3], the target named is Potassium voltage-gated channel subfamily KQT member 2 (Rattus norvegicus) (UniProt O88943). The assay can be described thus: KCNQ2 thallium flux enhancement – KCNQ2-CHO-K1 cells, selectivity assay for KCNQ1 potentiator project (AID 493009).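 Also: assay conditions were tuned for KCNQ1 rather than KCNQ2 modulators.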 To be noted: FluxOR thallium flux fluorescence, at 10 µM; active compounds read high, scaled: buffer 0, activator control 100.
Sequence of Potassium voltage-gated channel subfamily KQT member 2 (Rattus norvegicus) (O88943 whole entry, looked up): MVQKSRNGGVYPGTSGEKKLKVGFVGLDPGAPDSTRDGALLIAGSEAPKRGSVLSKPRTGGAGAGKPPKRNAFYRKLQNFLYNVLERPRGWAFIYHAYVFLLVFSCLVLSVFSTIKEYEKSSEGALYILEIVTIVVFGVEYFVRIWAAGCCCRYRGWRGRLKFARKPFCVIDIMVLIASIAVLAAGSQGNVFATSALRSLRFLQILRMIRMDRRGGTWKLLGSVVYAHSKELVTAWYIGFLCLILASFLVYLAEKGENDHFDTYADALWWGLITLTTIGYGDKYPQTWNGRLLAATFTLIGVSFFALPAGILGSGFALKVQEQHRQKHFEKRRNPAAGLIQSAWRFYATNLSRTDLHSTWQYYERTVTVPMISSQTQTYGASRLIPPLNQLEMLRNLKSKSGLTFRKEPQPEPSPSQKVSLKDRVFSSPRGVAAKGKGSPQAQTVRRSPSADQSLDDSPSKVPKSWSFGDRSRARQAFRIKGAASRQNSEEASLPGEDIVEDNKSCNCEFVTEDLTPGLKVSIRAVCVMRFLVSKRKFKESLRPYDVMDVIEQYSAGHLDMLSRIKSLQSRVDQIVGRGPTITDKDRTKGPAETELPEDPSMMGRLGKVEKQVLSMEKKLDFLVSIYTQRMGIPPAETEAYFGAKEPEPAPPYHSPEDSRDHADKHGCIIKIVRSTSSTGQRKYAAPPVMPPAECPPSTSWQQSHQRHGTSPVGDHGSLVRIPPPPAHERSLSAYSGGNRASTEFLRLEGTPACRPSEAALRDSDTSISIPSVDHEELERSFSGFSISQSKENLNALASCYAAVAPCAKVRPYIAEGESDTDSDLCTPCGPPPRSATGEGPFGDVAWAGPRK
The target of assay [4] is Potassium voltage-gated channel subfamily KQT member 1 (Homo sapiens) (UniProt P51787). The assay can be described thus: KCNQ1 activators by electrophysiology – IonWorks patch clamp, KCNQ1-CHO cells, orthogonal assay for KCNQ1 potentiator project, confirmation (AID 493184;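 active = current rise at least 3 SD above the untreated control mean in each of two repeat wells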). To be noted: automated patch clamp current, at 10 µM; active compounds read high. The method, boiled down: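 Read-out: Percent current increase versus pre-compound level | Assay system: CHO cells carrying KCNQ1 | Measured by: Automated perforated-patch electrophysiology | Medium: External bath solution at pH 7.4 | Dosing: One dose, 10 µM final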
Sequence of Potassium voltage-gated channel subfamily KQT member 1 (Homo sapiens) (P51787 whole entry, looked up): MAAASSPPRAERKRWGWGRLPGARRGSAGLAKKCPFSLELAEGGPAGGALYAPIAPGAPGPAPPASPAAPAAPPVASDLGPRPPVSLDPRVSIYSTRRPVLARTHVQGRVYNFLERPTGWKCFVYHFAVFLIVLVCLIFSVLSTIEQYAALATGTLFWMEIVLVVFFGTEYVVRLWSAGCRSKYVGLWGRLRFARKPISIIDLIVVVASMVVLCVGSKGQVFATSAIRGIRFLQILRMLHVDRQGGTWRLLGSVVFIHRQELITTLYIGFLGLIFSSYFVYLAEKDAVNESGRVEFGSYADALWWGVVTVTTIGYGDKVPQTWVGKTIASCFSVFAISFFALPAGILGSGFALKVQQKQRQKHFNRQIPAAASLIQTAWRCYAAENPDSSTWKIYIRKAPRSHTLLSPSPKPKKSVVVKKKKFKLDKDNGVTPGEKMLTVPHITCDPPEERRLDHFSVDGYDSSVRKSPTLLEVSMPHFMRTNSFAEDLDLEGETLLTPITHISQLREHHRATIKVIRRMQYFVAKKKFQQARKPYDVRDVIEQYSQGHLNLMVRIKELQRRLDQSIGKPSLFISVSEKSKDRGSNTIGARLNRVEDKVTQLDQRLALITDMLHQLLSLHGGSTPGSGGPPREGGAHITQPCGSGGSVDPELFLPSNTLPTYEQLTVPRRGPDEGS

Take `CCOC(=O)c1n[nH]n2c1nc(=S)c1ccccc12`: in assay [1], the activation was 260% (active). Besides, the values for the potentiation in assay [2] and in assay [3] were 54.5% (active) and 246% (active), respectively. In addition, in assay [4], the outcome was inactive.

For `O=C(NC(=S)Nc1ccccc1Cl)c1csnn1`, the activation in assay [1] was 450% (active). The potentiation in assay [2] is 174% (active); in assay [3] it was 510% (active). Further, in assay [4], the outcome was inactive.

Take `CC(Oc1ccc(Br)cc1)C(=O)N1CCC(C(N)=O)CC1` (stereo not drawn): the result in assay [1], in assay [2], in assay [3] and in assay [4] was inactive.

On to `CCOc1ccc(CN(CCC#N)C(=S)NC(=O)c2ccccc2)cc1`, for which the activation in assay [1] is 149% (active). In addition, the potentiation in assay [2] was 47% (active); in assay [3] it was 216% (active). In addition, the result in assay [4] was inactive.

With `CC(C)CN1C(=O)/C(=C/c2cccs2)NC1=S`, the activation in assay [1] was 392% (active). Also, the potentiation in assay [2] was 180% (active); in assay [3], 450% (active). Moreover, the outcome in assay [4] was inactive.

As to `Cc1sc(-n2c(C)cc(/C=C3\SC(=S)NC3=O)c2C)c(C#N)c1C`, in assay [1], the activation was 145% (active). In addition, the potentiation in assay [2] was 36% (active). The result in assay [3] and in assay [4] was inactive.

Regarding `Cc1ccc(OCC(=O)NNC(=O)C(=O)NC(C)(C)C)cc1`, in assay [1], the activation is 170% (active). Also, the potentiation in assay [2] was 43% (active); in assay [3], 176% (active). In addition, the outcome in assay [4] was inactive.

On to `Cc1ccccc1-n1cnnc1SCC(=O)N1CCN(c2ccccc2)CC1`, for which the activation in assay [1] was 200% (active). The potentiation in assay [2] is 49.5% (active); in assay [3], 206% (active). Also, the outcome in assay [4] was inactive.

For the compound `O=C(NNC(=O)c1ccc(Cl)c(Cl)c1)c1ccncc1`, the outcome in assay [1], in assay [3] and in assay [4] was inactive. For the same compound, the potentiation in assay [2] was 18.5% (active).

For `O=C(NC(=S)Nc1ccccc1N1CCCC1)c1ccccc1Br`, in assay [1], the activation is 179% (active). Further, the potentiation was 55% (active) in assay [2] and 202% (active) in assay [3]. In addition, the result in assay [4] was inactive.

In the case of `CCOC(=O)/C(C)=N/NC(=O)c1ccc([N+](=O)[O-])cc1`, in assay [1], the activation is 328% (active). Besides, the potentiation is 157% (active) in assay [2] and 349% (active) in assay [3]. Further, in assay [4], the outcome was inactive.

Consider `Fc1ccc(-n2nnc(-c3ccccc3)n2)cc1`, for which the outcome in assay [1], in assay [2], in assay [3] and in assay [4] was inactive.

For the compound `Cc1cc(C)cc(C(=O)OCC(=O)NCC(F)(F)F)c1`, the result in assay [1], in assay [2], in assay [3] and in assay [4] was inactive.

With `CC(C)Cc1c2c([nH]c(=S)c1C#N)CCCC2`, the result in assay [1], in assay [2] and in assay [4] was inactive. In addition, the potentiation in assay [3] is 143% (active).

Consider `Cc1ccc(Oc2ccc(NC(=O)Cn3ccsc3=N)cc2)cc1`, for which the outcome in assay [1], in assay [2], in assay [3] and in assay [4] was inactive.

As for `COc1cccc(OCC(=O)NNC(=O)C(=O)Nc2ccc(OC)cc2OC)c1`, the activation in assay [1] was 172% (active). In addition, the figures for the potentiation in assay [2] and in assay [3] were 55.5% (active) and 222% (active), respectively. Besides, the outcome in assay [4] was inactive.

Take `Cc1cc(NC(=O)CSc2nc(C3CC3)nc3sc(C)c(C)c23)no1`: in assay [1], the activation is 148% (active). Besides, the potentiation in assay [2] was 38% (active); in assay [3], 172% (active). In addition, the result in assay [4] was inactive.

In the case of `CCCc1cc(-c2n[nH]c(=S)n2C(C)c2ccccc2)cs1` (stereo not drawn), the activation in assay [1] was 139% (active). Further, in assay [2], the potentiation was 37% (active). Also, the outcome in assay [3] and in assay [4] was inactive.

For the compound `Cc1ccc(-c2cc(C(=O)NCc3ccccn3)c3ccccc3n2)cc1C`, the result in assay [1], in assay [2], in assay [3] and in assay [4] was inactive.

`Cc1cc(-c2csc3nc[nH]c(=S)c23)cc(C)c1C`: the activation in assay [1] is 286% (active). The potentiation was 255% (active) in assay [2] and 408% (active) in assay [3]. Besides, the outcome in assay [4] was inactive.

Regarding `CCOc1ccc(CCNC(=O)CSc2nc3ncc(Cl)cc3[nH]2)cc1OCC`, the outcome in assay [1], in assay [2], in assay [3] and in assay [4] was inactive.

`COc1ccc(N2CCN(C(=O)COC(=O)/C=C/c3ccc(OC(F)F)cc3)CC2)cc1`: the activation in assay [1] is 178% (active). The potentiation in assay [2] was 64.5% (active); in assay [3], 228% (active). Moreover, the result in assay [4] was inactive.

Turning to `O=C(Nc1ccc2[nH]c(=S)sc2c1)Nc1ccccc1F`, the activation in assay [1] was 150% (active). Besides, the potentiation in assay [2] was 68% (active); in assay [3], 240% (active). The result in assay [4] was inactive.

Turning to `Cc1cc(Nc2cc(N3CCN(C)CC3)nc(Sc3ccc(NC(=O)C4CC4)cc3)n2)n[nH]1`, the activation in assay [1] is 140% (active). Besides, the potentiation in assay [2] was 30% (active); in assay [3], 144% (active). Moreover, the outcome in assay [4] was inactive.

Turning to `S=c1nc(COc2ccccc2)[nH]c2ccccc12`, the activation in assay [1] is 698% (active). The figures for the potentiation in assay [2] and in assay [3] were 212% (active) and 552% (active), respectively. Further, the outcome in assay [4] was inactive.

For `C=CCn1c(=S)[nH]c2scc(-c3ccc(C)o3)c2c1=O`, the activation in assay [1] was 550% (active). The potentiation is 276% (active) in assay [2] and 580% (active) in assay [3]. The outcome in assay [4] was inactive.

On to `Cc1cc(/C=C2\SC(=Nc3ccc(F)cc3)NC2=O)c(C)n1-c1ccc(S(N)(=O)=O)cc1`, for which the outcome in assay [1], in assay [2], in assay [3] and in assay [4] was inactive.

With `Cc1nonc1NC(=O)OC1CCCCC1`, the outcome in assay [1], in assay [2], in assay [3] and in assay [4] was inactive.

Consider `CCN(C(=S)NC(=O)c1ccccc1Br)C1CCCCC1`, for which, in assay [1], the activation is 358% (active). Further, the potentiation in assay [2] was 124% (active); in assay [3], 370% (active). Moreover, the outcome in assay [4] was inactive.

As to `CCOC(=O)c1nnn(CC(=O)Nc2cc(Cl)ccc2C)c1C(=O)OCC`, in assay [1], the activation was 164% (active). Also, the potentiation in assay [2] was 33% (active). Moreover, the result in assay [3] and in assay [4] was inactive.

For the compound `COc1ccc(CCNC(=O)c2c(C)nc3ccccn23)cc1`, the result in assay [1], in assay [2], in assay [3] and in assay [4] was inactive.

With `COc1ccc(OCc2cc(C(=O)N(C)CC3CCCCO3)no2)c(Cl)c1` (stereo not drawn), the outcome in assay [1], in assay [3] and in assay [4] was inactive. Further, in assay [2], the potentiation was 17.5% (active).
